Results from different studies.
Protocols differ between the studies behind these lines.
Target: Serine/threonine-protein kinase pim-1 (PIM1, Homo sapiens, UniProt P11309)

| Compound | observed | mode | technique | tested at | endpoint | value |
| --- | --- | --- | --- | --- | --- | --- |
| FC(F)(F)Oc1cccc(-c2cnc3ccc(-c4ccncc4)nn23)c1 | enzyme activity | inhibitor | radiometric | 1 µM | activity vs control | 59% |
| COc1cc(Cl)c(C(=O)N[C@@H](CN[C@H]2CC[C@@H](N)CC2)Cc2ccc(C#N)cc2)cc1-c1ccc(CN[C@H](C)c2ccc(C)cc2)o1 | enzyme activity | inhibitor | – | 1 µM | remaining activity | 110% |
| CCCOc1ccc(OC)c(F)c1C(=O)c1ccc(C(=O)N[C@@H]2CNC[C@H]2NC(=O)c2ccc3[nH]ncc3c2)cc1 | enzyme activity | inhibitor | – | 10 µM | remaining activity | 40% |
| Cc1ccc(Nc2nccc(N(C)c3ccc4c(C)n(C)nc4c3)n2)cc1S(N)(=O)=O | enzyme activity | inhibitor | – | 10 µM | inhibition | 7% |
| Nc1nc(NC2CCCCC2)sc1C(=O)c1ccccc1 | enzyme activity | inhibitor | – | 10 µM | remaining activity | 94% |
| O=C(N1CCS(=O)(=O)CC1)N1C[C@H](c2ccc(OC(F)(F)F)cc2)C[C@H](c2nc(C3CC3)no2)C1 | cell-free assay | – | competition with immobilised ligand | 1 µM | remaining binding | 100% |
| N#CCCc1ccc2c(c1)-c1[nH]c3ccc([N+](=O)[O-])cc3c1CC(=O)N2 | cell-free assay | – | – | 0.5 µM | remaining signal | 93.6% |
| CC(C)(C)c1nc(-c2cccc(NS(=O)(=O)c3c(F)cccc3F)c2F)c(-c2ccnc(N)n2)s1 | enzyme activity | inhibitor | radiometric | 1 µM | remaining activity | 109% |
| COc1cc2ncnc(Nc3ccc(Oc4ccccc4)c(C)c3C)c2cc1OC | enzyme activity | inhibitor | – | 1 µM | inhibition | 5% |
| Oc1cccc(-c2nc(N3CCOCC3)c3oc4ncccc4c3n2)c1 | enzyme activity | inhibitor | – | 10 µM | remaining activity | 72% |
| Nc1ncnc2occ(-c3ccc(NC(=O)Nc4cc(C(F)(F)F)ccc4F)cc3)c12 | cell-free assay | inhibitor | – | 20 µM | remaining signal | 55% |
| CSc1cccnc1N1CCN(Cc2nc3ccccc3[nH]2)CC1 | cell-free assay | – | competition with immobilised ligand | 1 µM | remaining binding | 100% |
| O=C(Nc1cnn(-c2csc(C(=O)NC3COC3)c2)c1)Nc1c(F)cccc1Cl | enzyme activity | inhibitor | – | 5 µM | remaining activity | 73.3% |
| COc1cc(Nc2cnc(C#N)c(O[C@H](C)CN(C)C)n2)ncc1-c1cnn(C)c1 | enzyme activity | inhibitor | radiometric | 1 µM | remaining activity | 72% |
| CC/C(=N\NC(=O)NCc1cccc(O)c1)c1ccc(O)c(C)c1O | enzyme activity | inhibitor | – | 0.1 µM | inhibition | 2.4% |
| CNCc1ccccc1-c1csc([C@H](C)Nc2nc(C)nc3cc(OC)c(OC)cc23)c1 | cell-free assay | – | competition with immobilised ligand | 1 µM | remaining binding | 100% |
| CCN(CC)c1ccc(C2=NNC(=O)CC2C)cc1[N+](=O)[O-] (stereo not shown) | enzyme activity | inhibitor | – | 10 µM | remaining activity | 82% |

| Compound | observed | mode | technique | tested at | endpoint | value |
| --- | --- | --- | --- | --- | --- | --- |
| O=C(CSc1nc2nccnc2c(=O)n1CCc1ccccc1)Nc1nccs1 | enzyme activity | inhibitor | – | 10 µM | inhibition | 5% |
| Nc1ncnc2c1ncn2[C@@H]1O[C@H](COP(=O)(O)OP(=O)(O)OP(=O)(O)O)[C@@H](O)[C@H]1O | enzyme activity | substrate | radiometric | – | Km | 48 µM |
| Cn1cc(Cl)c2c(Oc3c(F)cc(Nc4cc(Cl)nc(N)n4)cc3F)ccnc21 | cell-free assay | – | competition with immobilised ligand | 0.1 µM | remaining binding | 100% |
| CN(C)C1CCN(CC#Cc2nn(C3CCCC3)c3nc(NCc4ccccc4)ncc23)C1 (stereo not shown) | enzyme activity | inhibitor | FRET | 1 µM | inhibition | 2% |
| O=C(Nc1cnn(-c2csc(C(=O)NC3COC3)c2)c1)Nc1ccccc1Cl | enzyme activity | inhibitor | – | 5 µM | remaining activity | 64.6% |
| N#Cc1ccc(Nc2ccc3[nH]c(=O)[nH]c3c2)c(Cl)c1 | cell-free assay | – | competition with immobilised ligand | 1 µM | remaining binding | 90% |
| O=S(=O)(Nc1cc(Sc2ncn[nH]2)c(O)c2ccccc12)c1ccc(-c2ccccc2)cc1 | enzyme activity | inhibitor | – | 1 µM | remaining activity | ≥ 75% |
| COc1cc(Nc2c(C#N)cnc3cc(OCCCN4CCN(C)CC4)c(OC)cc23)c(Cl)cc1Cl | cell-free assay | – | – | 0.5 µM | remaining signal | 99.2% |
| Nc1c(C(=O)NCc2ccc(C(=O)NCCCC3CCCCC3)cc2)cnn1-c1ccccc1 | cell-free assay | – | competition with immobilised ligand | 0.1 µM | remaining binding | 93% |
| CNC(=O)c1cc(Oc2ccc(NC(=O)Nc3ccc(Cl)c(C(F)(F)F)c3)cc2)ccn1 | enzyme activity | inhibitor | – | 0.3 µM | inhibition | -2% |
| O=C(NCCCC1CCCCC1)c1ccc(CNC(=O)c2cnn(-c3ccccc3)c2C(F)(F)F)cc1 | cell-free assay | – | competition with immobilised ligand | 0.1 µM | remaining binding | 100% |
| Cc1ccc(NC(=O)c2ccc(C)c(C(F)(F)F)c2)cc1C#Cc1nn(C2CCC(O)CC2)c2ncnc(N)c12 (stereo not shown) | cell-free assay | – | – | 10 µM | remaining signal | 99% |
| CCCS(=O)(=O)Nc1ccc(F)c(C(=O)c2c[nH]c3ncc(-c4ccc(Cl)cc4)cc23)c1F | enzyme activity | inhibitor | – | 1 µM | inhibition | < 10% |
| O=C1NC(=O)c2cc(Nc3ccc(F)cc3)c(Nc3ccc(F)cc3)cc21 | cell-free assay | – | – | 0.5 µM | remaining signal | 81.8% |
| COCCOc1nc(-c2ccc(Cl)nc2)nc2c1CN(C(=O)c1ncn3ccccc13)CC2 | cell-free assay | – | competition with immobilised ligand | 0.1 µM | remaining binding | 100% |
| Cn1c2c(c3ccc(Cl)c(Cl)c31)C(C#N)C1(CCNCC1)NC2=O (racemic) | thermal stability | – | DSF | 10 µM | ΔTm | > 8 °C |
| O=C1Nc2ccc(Cl)cc2C1=Cc1cc(Cl)c(O)c(Cl)c1 | cell-free assay | – | – | 0.5 µM | remaining signal | 19.4% |
